Values joined by “and” are separate entries in the source; they are usually repeats but may differ in a detail not shown here. Identical values can stand only once.
What was measured:
[1] = In vivo blood glucose was determined in obese, hyperglycemic, hyperinsulinemic, insulin-resistant KKAy mice after a dose of 500 mg/kg for 4 days; type: functional, Mus musculus
[2] = Inhibition of creatine transport was assessed from Percent inhibition of [C14] creatine uptake; type: functional; design: concentration or dose not given beside the values; conditions: dose or concentration not given here
[3] = target: Creatine kinase M-type (Homo sapiens) (UniProt P06732); test: Reaction rate of creatine kinase activity is determined at 1 mM concentration
Sequence of Creatine kinase M-type (Homo sapiens) (P06732 whole entry): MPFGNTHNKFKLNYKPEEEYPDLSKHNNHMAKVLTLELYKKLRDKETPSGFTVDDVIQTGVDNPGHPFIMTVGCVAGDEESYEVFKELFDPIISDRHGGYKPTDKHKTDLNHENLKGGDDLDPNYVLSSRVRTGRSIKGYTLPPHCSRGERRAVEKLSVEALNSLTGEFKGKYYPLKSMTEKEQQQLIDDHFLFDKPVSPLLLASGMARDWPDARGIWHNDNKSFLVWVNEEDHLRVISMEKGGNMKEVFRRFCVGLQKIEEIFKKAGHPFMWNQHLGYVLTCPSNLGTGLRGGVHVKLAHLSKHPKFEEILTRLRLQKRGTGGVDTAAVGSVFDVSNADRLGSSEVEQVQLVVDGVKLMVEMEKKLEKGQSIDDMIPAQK

[4] = species: Mus musculus; test: Initial blood glucose level was determined in ob/ob mice (control=228+/-19); type: functional
Method in brief: (§1)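 ob/ob mice on Purina 5015 chow, given drug as admixture in milled chow for 14 days. Intake measured from food-bowl weight change. Blood from retro-orbital sinus, heparinized, kept on ice and analyzed promptly. Blood glucose measured before and after treatment. Group sizes 8–15, housed at 21 °C on 12 h light–dark cycle; two-way ANOVA, Student–Newman–Keuls post hoc.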

[5] = system: Mus musculus; test: Average daily food consumption was determined in ob/ob mice after oral administration for two weeks (control = 90+/-3); type: functional
[6] = species: Mus musculus; test: Average daily dose was determined in ob/ob mice(control=0); type: functional
[7] = system: Mus musculus; test: Terminal blood glucose level was determined in ob/ob mice after oral administration for two weeks (control = 226+/-29); type: functional; method in brief: as §1
[8] = species: Mus musculus; test: Initial body weight was determined in ob/ob mice (control=55+/-1); type: functional
[9] = system: Mus musculus; test: Terminal body weight was determined in ob/ob mice after oral administration for two weeks (control = 53+/-1); type: functional
[10] = system: Mus musculus; test: Terminal lean body weight was determined in ob/ob mice after oral administration for two weeks (control = 25+/-1); type: functional
[11] = system: Mus musculus; test: Terminal fat body weight was determined in ob/ob mice after oral administration for two weeks (control = 28+/-0.9); type: functional
[12] = target: Creatine kinase M-type (Homo sapiens) (UniProt P06732); test: Reaction rate of creatine kinase was determined (relative to creatine)
[13] = system: Mus musculus; test: In vivo blood glucose was determined in obese,hyperglycemic,hyperinsulinemic,insulin-resistant KKAy mice after a dose of 500 mg/kg for 4 days; type: functional
Method in brief: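 KKAy mice (obese, hyperinsulinemic) grouped into treated and control (n = 6) after pretest glucose on an Alpkem autoanalyzer. Compound given in food at 500 mg/kg for 4 days, then nonfasting blood glucose measured. Result expressed as treated/control (T/C). Wilcoxon rank-sum test applied when T/C < 0.80.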

[14] = system: Rhesus monkey; test: Fasting plasma glucose was determined in insulin-resistant Rhesus monkeys after a treatment sequence of placebo followed by a dose of 3 mg/kg/day; type: functional, organism-based; conditions: Cercopithecidae
Method in brief: (§2)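 Insulin-resistant rhesus monkeys (ovariectomized females, 15–30 years) dosed orally once daily around 8 a.m., drug dissolved in diet orange soda and drunk voluntarily from a syringe tip. Sequence: placebo, 10 mg/kg/day, placebo, 3 mg/kg/day; placebo phases averaged. Meal tolerance test in conscious animals: glucose and insulin after overnight fast and for 3 h after a liquid meal. Insulin by double-antibody RIA (125I-porcine insulin tracer, human insulin standard); repeated-measures ANOVA, Tukey post hoc.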

[15] = system: Rhesus monkey; test: Fasting plasma insulin was determined in insulin-resistant Rhesus monkeys after a treatment sequence of placebo followed by a dose of 10 mg/kg/day; type: functional, organism-based; conditions: Cercopithecidae
Method in brief: (§3)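 Ovariectomized female rhesus monkeys aged 15–30 y, with fasting insulin and glucose elevated over the colony norm. Compound dissolved in diet orange soda and drunk voluntarily from a syringe once daily at ~8:00 a.m. Sequence: placebo, 10 mg/kg/day, placebo, 3 mg/kg/day; placebo phases averaged. Overnight fast. Insulin by double-antibody RIA (guinea pig anti-human insulin, 125I-porcine insulin tracer, human insulin standard). Repeated-measures ANOVA, Tukey post hoc.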

[16] = system: Rhesus monkey; test: Post-prandial plasma insulin was determined in insulin-resistant Rhesus monkeys after a treatment sequence of placebo followed by a dose of 10 mg/kg/day; type: functional, organism-based; conditions: Cercopithecidae; method in brief: as §2
[17] = system: Rhesus monkey; test: Post-prandial plasma insulin was determined in insulin-resistant Rhesus monkeys after a treatment sequence of placebo followed by a dose of 3 mg/kg/day; type: functional, organism-based; conditions: Cercopithecidae; method in brief: as §2
[18] = system: Rhesus monkey; test: Fasting plasma insulin was determined in insulin-resistant Rhesus monkeys after a treatment sequence of placebo followed by a dose of 3 mg/kg/day; type: functional, organism-based; conditions: Cercopithecidae; method in brief: as §3
[19] = target: Creatine kinase M-type (Homo sapiens) (UniProt P06732); test: Reaction rate of creatine kinase was determined at 50 mM concentration (relative to creatine)

| Structure (SMILES) | MISS T/C [1] | other results |
| --- | --- | --- |
| Cl.Cl.NCC(CN)CCC(=O)O | 0.84 |  |
| C/C(=N\N=C(N)N)C(=O)O.Cl | 0.9 |  |
| N=C(N)/N=C(\N)NCCCC(=O)O | 1.05 |  |
| N=C(NN)NCCCC(=O)O | 1.14 |  |
| NC(=O)NNC(=NCC(=O)O)NNC(N)=O | 0.86 |  |
| CN(/N=C/C(=O)O)C(=N)N | 0.95 |  |
| COC(=O)NNC(=NCC(=O)O)NNC(=O)OC | 0.92 |  |
| N=C(NCCN)NCC(=O)O | 0.99 |  |
| Cl.Cl.N=C(CN)NCC(=O)O | 0.95 |  |
| N/N=C(/NCC(=O)O)NN1CCOCC1 | 1 |  |
| CNC(=N)N/N=C/C(=O)O | 0.94 |  |
| C[C@@H](N=C(NN)NN)C(=O)O | 0.66 |  |
| NNC(=NCCCC(=O)O)NN | 0.93 |  |
| CCCCCC/C(=N\N=C(N)N)C(=O)O | 0.73 |  |
| N/N=C(/NCC(=O)O)NNc1ccccn1 | 0.91 |  |
| Cl.O=C(O)/C=N/Nc1ccccn1 | <0.73 |  |
| CC(C)=NNC(=N)NNCC(=O)O | 0.98 |  |
| COC(=O)/C=N/N=C(N)N | 1.16 |  |
| CN(CC(=O)O)C(=N)N |  | inhibition [2]: 92%; Reaction rate [3]: 100 |
| CCC(NN=C(N)N)C(=O)O (stereo not drawn) | 1.08 |  |
| CCOC(=O)CC/N=C(\N)N=C(N)N.Cl.Cl | 1.06 |  |

| Structure (SMILES) | MISS T/C [1] | other results |
| --- | --- | --- |
| N=C(N)NNCCC(=O)O | 1.11 |  |
| N=C(NN)NCCC(=O)O | 0.83 |  |
| O=C(O)CN=C(NCCO)NCCO | 1.07 |  |
| CN(C)/N=C(\NN)NCC(=O)O | 0.8 |  |
| N/C(=N/CC(=O)O)NO | 1.06 |  |
| CN1NC(=O)CN=C1NN | 1.16 |  |
| Cl.Cl.N=C(N)CNCC(=O)O | 1.18 |  |
| Cl.NNC1=NC(=O)CNN1 | 1 |  |
| NNc1nncc(O)n1 | 0.84 |  |
| Cl.NCCNC(=NCC(=O)O)NCCN | 0.86 |  |
| CN(NC(=NCC(=O)O)NN(C)C(=O)OC(C)(C)C)C(=O)OC(C)(C)C | 0.85 |  |
| Cl.Cl.N=C(N)C(=N)NCCC(=O)O | 1.1 |  |
| Nc1nncc(O)n1 | 0.98 |  |
| O=C(O)/C=N/NC1=NCCN1 | 1.01 |  |
| N=C(N)/N=C(\N)NCCC(=O)O | 0.88 |  |
| N=C(N)N/N=C(/C(=O)O)c1ccccc1 | 1.04 |  |
| Nc1nncn1NCC(=O)O | 0.96 |  |
| CC(C)(C)OC(=O)NNC(=NCC(=O)O)NNC(=O)OC(C)(C)C | 0.86 |  |
| N=C(N)C(=N)NCC(=O)O | 1.08 |  |
| N=C(N)NCC(=O)O [GUANIDINO ACETATE] | <0.62 |  |
| CC(C)[C@H](N=C(NN)NN)C(=O)O | 0.56 |  |

| Structure (SMILES) | MISS T/C [1] | other results |
| --- | --- | --- |
| COC(=O)CNN=C(N)N.Cl | 1.12 |  |
| O=C(O)CNC1=NNC(=O)NN1 | 1.04 |  |
| Cl.Cl.N=C(CN)NCCC(=O)O | 0.97 |  |
| CC/C(=N\N=C(N)N)C(=O)O.Cl | 0.77 |  |
| N=C(NN)NCC(=O)O | 0.51 | Blood glucose [4]: 227 mg/dL; Food intake [5]: 87 g/kg; Dose [6]: 436 mg/kg; Blood glucose [7]: 97 mg/dL; Body weight [8]: 52 g; Body weight [9]: 46 g; Body weight [10]: 23 g; Body weight [11]: 23 g |
| NNC(=NCCC(=O)O)NN | 0.78 |  |
| CC1=NN=C(NCC(=O)O)NN1 | 0.97 |  |
| Cl.Cl.N=C(N)CNCCC(=O)O | 0.96 |  |
| N=C(N)NNC(C(=O)O)c1ccccc1 (stereo not drawn) | 1.11 |  |
| Cl.Cl.N/C(CNCCC(=O)O)=N\O | 1 |  |
| CC(C)(C)OC(=O)NCC/N=C(\NN)NCC(=O)O | 0.81 |  |
| CC(=O)NNC(=NCC(=O)O)NNC(C)=O | 0.84 |  |
| Cl.Cl.N/C(CNCC(=O)O)=N\O | 0.88 |  |
| NNC(=NCC(=O)O)NN |  | Reaction rate [12]: 0.1; inhibition [2]: 88%; blood glucose treated/control ratio [13]: 0.23 |
| C[C@H](N=C(NN)NN)C(=O)O | 0.57 |  |
| N=C(N)N/N=C(\Cc1ccccc1)C(=O)O | 0.68 |  |
| NN1CCNN=C1NCC(=O)O | 0.77 |  |
| Cc1cc(C)n(NC(=NCC(=O)O)Nn2nc(C)cc2C)n1 | 1 |  |
| CN(C)CCNC(=NCC(=O)O)NCCN(C)C | 0.95 |  |
| N=C(N)NNC(Cc1ccccc1)C(=O)O (stereo not drawn) | 0.87 |  |
| CC(C)(C)OC(=O)NCCNC(=NCC(=O)O)NCCNC(=O)OC(C)(C)C | 0.9 |  |

| Structure (SMILES) | MISS T/C [1] | other results |
| --- | --- | --- |
| N/N=C(\NN)N[C@H](C(=O)O)c1ccccc1 | 1.06 |  |
| N/N=C(\NCCO)NCC(=O)O | 1.01 |  |
| N=C(N)N(N)CC(=O)O | 1.04 |  |
| N=C(NN)NNCC(=O)O |  | Reaction rate [12]: 0; Blood glucose [4]: 226 mg/dL; Food intake [5]: 81 g/kg; Dose [6]: 406 mg/kg; Blood glucose [7]: <85 mg/dL; inhibition [2]: 26%; Body weight [8]: 52 g; Body weight [9]: <43 g; blood glucose treated/control ratio [13]: 0.69; Body weight [10]: <22 g; Body weight [11]: <20 g |
| N/N=C(\N)N(N)CC(=O)O |  | Reaction rate [12]: 0; Blood glucose [4]: 228 mg/dL; Plasma glucose [14]: 81 mg/dL and < 64 mg/dL; Food intake [5]: <52 g/kg; Dose [6]: 26 mg/kg; Blood glucose [7]: <57 mg/dL; Plasma insulin [15]: 35 uU ml-1; Body weight [8]: <59 g; AUC [16]: 30 mU min dl-1; Body weight [9]: <44 g; blood glucose treated/control ratio [13]: <0.43; Body weight [10]: <22 g; AUC [17]: 38 mU min dl-1; Plasma insulin [18]: 41 uU ml-1; Body weight [11]: <22 g |
| Cl.NC1=NC(=O)CNN1 | 1.08 |  |
| N=C(N)NNCC(=O)O |  | inhibition [2]: 36%; Reaction rate [19]: 0.24; blood glucose treated/control ratio [13]: <0.61 |
| N=C(N)/N=C(\N)NCC(=O)O | 1.01 |  |
| COC(=O)CC/N=C(\N)C(=N)N.Cl.Cl | 1 |  |
| Nc1nccn1NCC(=O)O | 0.99 |  |
| N/C(=N\N=C\C(=O)O)N/N=C/C(=O)O | 0.88 |  |
| N/N=C(\NN)N[C@@H](Cc1ccccc1)C(=O)O | 0.88 |  |
| N/N=C(/NCC(=O)O)NNC(N)=O | 0.86 |  |
| N/C(=N/NCC(=O)O)N/N=C/c1ccccc1 | 0.89 |  |
| CC(C)NNC(=N)NNCC(=O)O | 0.9 |  |
| N=C(N)/N=C(\N)NCCS(=O)O | 0.92 |  |
| N/N=C(/NCC(=O)O)Nc1cc[nH]n1 | 0.89 |  |
| N=C(N)N/N=C/C(=O)O | <0.52 |  |

— ChEMBL document CHEMBL1134394, “Synthesis and biological activity of aminoguanidine and diaminoguanidine analogues of the antidiabetic/antiobesity agent 3-guanidinopropionic acid” (2001)
